From PMC6487859 (Journal of the American Chemical Society, 2018) come the findings set out here.

For one series, the system named is CDK12/13. The note with it: live HeLa S3 cells, 4 h; cyclin K as proxy.
Series [1] addresses T1, PKN3 (Homo sapiens, UniProt Q6P5Z2). As to the kind of experiment: target engagement pulldown, live HeLa S3 cells, THZ1-DTB. In kind it is cell-based. Conditions: 4 h, Western blot. On the technique in general: Immunoblotting shows a protein as a band on a membrane.
Series [2] addresses T2, PRKCQ (Homo sapiens, UniProt Q04759). The description is as above. The note with it: 4 h, Western blot. It is filed as cell-based.
The target of series [3] is T3, CDK7 (Homo sapiens, UniProt P50613). The series is described as above. Conditions: 4 h, Western blot. It is filed as cell-based.
T3 sequence (P50613 2-346 limits assumed): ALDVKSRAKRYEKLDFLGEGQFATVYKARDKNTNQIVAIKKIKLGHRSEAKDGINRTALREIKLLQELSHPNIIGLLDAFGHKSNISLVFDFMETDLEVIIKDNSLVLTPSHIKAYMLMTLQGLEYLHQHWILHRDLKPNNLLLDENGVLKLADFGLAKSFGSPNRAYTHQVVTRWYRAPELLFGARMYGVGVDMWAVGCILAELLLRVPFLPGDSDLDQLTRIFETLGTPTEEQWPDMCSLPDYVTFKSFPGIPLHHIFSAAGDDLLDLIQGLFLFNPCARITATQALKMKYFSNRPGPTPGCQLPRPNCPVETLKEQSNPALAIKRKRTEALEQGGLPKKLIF
T3 sequence (P51946 whole entry partner): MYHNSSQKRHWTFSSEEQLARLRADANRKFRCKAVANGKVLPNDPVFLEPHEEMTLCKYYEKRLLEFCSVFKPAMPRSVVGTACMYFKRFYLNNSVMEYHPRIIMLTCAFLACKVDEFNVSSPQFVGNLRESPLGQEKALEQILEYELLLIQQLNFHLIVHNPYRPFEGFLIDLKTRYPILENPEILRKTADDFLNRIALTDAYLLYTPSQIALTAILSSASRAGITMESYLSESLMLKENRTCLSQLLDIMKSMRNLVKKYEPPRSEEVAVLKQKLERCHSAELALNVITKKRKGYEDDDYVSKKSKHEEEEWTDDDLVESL
T3 sequence (P51948 whole entry partner): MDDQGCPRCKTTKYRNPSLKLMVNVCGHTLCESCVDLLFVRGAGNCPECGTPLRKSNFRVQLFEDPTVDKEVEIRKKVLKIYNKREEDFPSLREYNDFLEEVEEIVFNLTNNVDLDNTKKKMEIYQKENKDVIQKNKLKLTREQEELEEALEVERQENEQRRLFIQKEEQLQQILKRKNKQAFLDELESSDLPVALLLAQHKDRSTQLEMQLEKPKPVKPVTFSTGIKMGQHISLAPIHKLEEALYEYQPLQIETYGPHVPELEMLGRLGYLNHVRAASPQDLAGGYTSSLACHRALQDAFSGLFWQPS
The target of series [4] is T1, PKN3. As to the kind of experiment: in vitro PKN3 kinase assay. The note with it: for time-dependent inhibition of PKN3: fixed inhibitor concentration 1 μM, preincubation 0 to 120 min. It is filed as biochemical. An outline of the steps: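 Enzyme was preincubated with test compound 30 min, then reacted 30 min at RT with 68 µM ATP plus 1 µCi [γ-32P]ATP. TCA stop, phosphocellulose capture, phosphoric-acid washes, scintillation counting. IC50 came from a 7-point dose-response. Time course used 1 µM compound with 0–120 min preincubation.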

Series [5] addresses glycogen synthase kinase 3B (GSK3B) at C14 (Homo sapiens, UniProt P49841). Nature of the series: CITe-Id, HeLa S3 lysates, THZ1-DTB. In kind it is binding. The note with it: competition with 2 μM THZ1-DTB. An outline of the steps: (§1)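 Precleared on streptavidin resin 1 h at 4 °C, split four ways. DMSO or rising test-compound doses for 1 h at RT, then 2 µM desthiobiotin probe at 4 °C for 18 h. Urea denaturation, DTT/IAA, tryptic digest. Streptavidin-enriched probe peptides were iTRAQ-labelled for RP-SAX-RP LC–MS/MS. Slope of reporter ratios (vs DMSO) against concentration scored each cysteine. Hits exceeded 2 SD over the mean of 527 sites; biological replicates.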

The target of a further series is CDK13 (Homo sapiens, UniProt Q14004). As to the kind of experiment: CITe-Id, HeLa S3 lysates, THZ1-DTB. In kind it is binding. Conditions: competition with 2 μM THZ1-DTB. The procedure, abridged:
as §1

Series [6] has as its target T1, PKN3. As to the kind of experiment: PKN3 in vitro phosphorylation of candidate substrate synthetic peptides. It is filed as biochemical. Conditions: pretreatment 1 μM for 30 min. The procedure, abridged: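 Recombinant PKN3 (25 ng) was preincubated with test compound at 1 μM for 30 min. Reactions ran 1 h at 37 °C and were stopped with 1% acetic acid. Peptides were desalted and read by MALDI TOF/TOF. Percent phosphorylation was inferred from the loss of unphosphorylated signal against a no-ATP control; four replicates.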

The next series concerns the target PKN3 at C840 (Homo sapiens, UniProt Q6P5Z2). As to the kind of experiment: CITe-Id, HeLa S3 lysates, THZ1-DTB. It is filed as binding. Conditions: competition with 2 μM THZ1-DTB. The procedure, abridged:
as §1

Series [7] addresses T2, PRKCQ. Nature of the series: SelectScreen kinase assay. It is filed as biochemical. The note with it: 10-dose titration.
A further series has as its target CDK12 (Homo sapiens, UniProt Q9NYV4). Nature of the series: CITe-Id, HeLa S3 lysates, THZ1-DTB. It is filed as binding. The note with it: competition with 2 μM THZ1-DTB. The procedure, abridged:
as §1

Series [8] addresses T3, CDK7. Nature of the series: CITe-Id, HeLa S3 lysates, THZ1-DTB. It is filed as binding. Conditions: competition with 2 μM THZ1-DTB. The procedure, abridged:
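Aliquots pretreated with DMSO or increasing test compound concentrations for 1 h at RT, then 2 μM desthiobiotin probe for 18 h at 4 °C. Denatured, reduced, alkylated, trypsin-digested; probe peptides streptavidin-enriched, iTRAQ-labelled, LC–MS/MS. Cysteine reporter ratios versus the DMSO channel were regressed against concentration, and the slope was taken as the dose response.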

For series [9], the target named is protein kinase C theta (PRKCQ) at C661 (Homo sapiens, UniProt Q04759). As to the kind of experiment: CITe-Id, HeLa S3 lysates, THZ1-DTB. Conditions: competition with 2 μM THZ1-DTB. In kind it is binding. The procedure, abridged: as §1
Chain of protein kinase C theta (PRKCQ) at C661 (Q04759 whole entry): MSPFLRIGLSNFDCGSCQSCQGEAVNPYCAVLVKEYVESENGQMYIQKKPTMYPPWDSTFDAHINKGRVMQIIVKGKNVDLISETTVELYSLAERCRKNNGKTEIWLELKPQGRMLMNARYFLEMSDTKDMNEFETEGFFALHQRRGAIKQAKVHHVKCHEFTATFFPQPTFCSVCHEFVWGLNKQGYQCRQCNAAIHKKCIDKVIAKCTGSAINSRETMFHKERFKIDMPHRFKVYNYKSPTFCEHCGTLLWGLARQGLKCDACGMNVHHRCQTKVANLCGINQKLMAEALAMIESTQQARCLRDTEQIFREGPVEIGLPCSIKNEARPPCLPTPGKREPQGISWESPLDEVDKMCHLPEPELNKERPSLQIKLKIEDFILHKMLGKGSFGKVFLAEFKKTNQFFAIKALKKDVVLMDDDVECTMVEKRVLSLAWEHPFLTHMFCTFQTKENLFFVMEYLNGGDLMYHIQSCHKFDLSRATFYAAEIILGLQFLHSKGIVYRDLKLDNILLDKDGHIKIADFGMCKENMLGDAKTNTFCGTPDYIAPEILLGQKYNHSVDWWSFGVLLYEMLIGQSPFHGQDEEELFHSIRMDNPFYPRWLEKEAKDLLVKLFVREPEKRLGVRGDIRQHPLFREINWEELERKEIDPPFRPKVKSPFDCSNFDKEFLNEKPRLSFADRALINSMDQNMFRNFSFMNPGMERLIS
Series [10] deals with cysteine residues across the proteome. Nature of the series: CITe-Id proteome-wide, HeLa S3 lysates. In kind it is binding, human. An outline of the steps: as §1
A further series concerns the target T4, CYP1B1 (Homo sapiens, UniProt Q16678).
T4 sequence (Q16678 1-543): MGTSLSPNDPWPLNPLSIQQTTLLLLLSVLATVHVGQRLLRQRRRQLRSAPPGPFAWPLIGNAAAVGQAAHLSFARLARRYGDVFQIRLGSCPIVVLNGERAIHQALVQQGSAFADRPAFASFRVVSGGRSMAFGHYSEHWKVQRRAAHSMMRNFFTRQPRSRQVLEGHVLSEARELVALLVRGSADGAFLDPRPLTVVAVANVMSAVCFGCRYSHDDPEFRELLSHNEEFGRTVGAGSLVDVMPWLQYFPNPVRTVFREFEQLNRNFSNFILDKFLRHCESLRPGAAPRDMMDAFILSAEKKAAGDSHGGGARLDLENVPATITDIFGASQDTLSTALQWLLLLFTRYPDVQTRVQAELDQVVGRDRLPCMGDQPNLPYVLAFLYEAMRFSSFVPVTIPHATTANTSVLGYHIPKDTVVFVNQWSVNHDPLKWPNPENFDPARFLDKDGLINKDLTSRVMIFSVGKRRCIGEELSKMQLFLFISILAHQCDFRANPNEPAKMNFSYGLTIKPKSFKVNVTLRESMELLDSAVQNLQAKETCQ
Nature of the series: CITe-Id, HeLa S3 lysates, THZ1-DTB. The note with it: competition with 2 μM THZ1-DTB. In kind it is binding. An outline of the steps:
as §1

pIC50: −log10 of the molar value.

T1 sequence (Q6P5Z2 whole entry): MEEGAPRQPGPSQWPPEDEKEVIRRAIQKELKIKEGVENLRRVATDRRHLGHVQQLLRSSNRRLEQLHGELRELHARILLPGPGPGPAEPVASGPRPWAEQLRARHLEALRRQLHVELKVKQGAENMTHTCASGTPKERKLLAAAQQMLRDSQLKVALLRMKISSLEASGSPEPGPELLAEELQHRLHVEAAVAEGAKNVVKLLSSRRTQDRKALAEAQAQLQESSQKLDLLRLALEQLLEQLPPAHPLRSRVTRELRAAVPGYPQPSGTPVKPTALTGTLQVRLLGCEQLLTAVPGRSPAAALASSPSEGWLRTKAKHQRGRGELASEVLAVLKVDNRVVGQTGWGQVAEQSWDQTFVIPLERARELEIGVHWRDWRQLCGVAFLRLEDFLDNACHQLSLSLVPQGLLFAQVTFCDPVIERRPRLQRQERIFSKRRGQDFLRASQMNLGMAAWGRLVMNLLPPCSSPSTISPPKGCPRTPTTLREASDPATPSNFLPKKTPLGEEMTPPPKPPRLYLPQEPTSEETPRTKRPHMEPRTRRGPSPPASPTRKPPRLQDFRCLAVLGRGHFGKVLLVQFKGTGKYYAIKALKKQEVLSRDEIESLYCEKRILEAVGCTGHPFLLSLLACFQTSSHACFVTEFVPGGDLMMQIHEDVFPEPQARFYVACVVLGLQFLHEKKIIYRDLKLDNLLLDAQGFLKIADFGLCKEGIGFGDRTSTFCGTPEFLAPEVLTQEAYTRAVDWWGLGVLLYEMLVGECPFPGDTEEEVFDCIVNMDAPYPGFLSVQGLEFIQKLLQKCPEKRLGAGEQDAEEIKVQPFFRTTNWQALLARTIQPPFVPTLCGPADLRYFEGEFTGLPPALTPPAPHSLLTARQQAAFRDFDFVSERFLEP
T2 sequence (Q04759 whole entry): as the sequence (Q04759 whole entry) above
Chain of glycogen synthase kinase 3B (GSK3B) at C14 (P49841 whole entry): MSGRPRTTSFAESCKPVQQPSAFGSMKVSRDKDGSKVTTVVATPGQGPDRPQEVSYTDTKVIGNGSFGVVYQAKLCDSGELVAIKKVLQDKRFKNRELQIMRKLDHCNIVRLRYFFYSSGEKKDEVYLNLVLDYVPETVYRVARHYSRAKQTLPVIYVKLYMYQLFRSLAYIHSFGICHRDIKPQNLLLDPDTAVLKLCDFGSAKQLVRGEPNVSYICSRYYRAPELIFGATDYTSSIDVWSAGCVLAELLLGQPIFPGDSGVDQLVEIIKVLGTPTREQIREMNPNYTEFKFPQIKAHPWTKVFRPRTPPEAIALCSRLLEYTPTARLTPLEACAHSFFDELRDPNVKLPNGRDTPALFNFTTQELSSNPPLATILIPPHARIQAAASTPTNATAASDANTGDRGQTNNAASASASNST
Chain of PKN3 at C840 (Q6P5Z2 whole entry): as the sequence (Q6P5Z2 whole entry) above

Consider `CN(C)CCCC(=O)Nc1ccc(C(=O)Nc2cccc(Nc3ncc(Cl)c(-c4c[nH]c5ccccc45)n3)c2)cc1` [THZ1-R], for which, in the series with CDK12/13, the “competition for CDK12/13 against THZ1-DTB pulldown” value is listed as “competed poorly”. Besides, on PKN3 [1], the “competition for PKN3 against THZ1-DTB pulldown” value is listed as “competed poorly”. Besides, on PRKCQ [2], the “competition for PRKCQ against THZ1-DTB pulldown” value is recorded as “competed poorly”. Also, the “competition for CDK7 against THZ1-DTB pulldown” value on CDK7 [3] is listed as “competed poorly”. Moreover, the “time-dependent inhibition of PKN3” value at PKN3 [4] is “did not show time-dependent inhibition”. Further, the “potency against PKN3 relative to THZ1 (fold less potent)” value on PKN3 [4] (fixed time-point format) is reported as “more than 50 fold”.
As a reminder, the pIC50 is the negative decadic logarithm of the IC50, by convention in mol/L. Take `CN(C)C/C=C/C(=O)Nc1ccc(C(=O)Nc2cccc(Nc3ncc(Cl)c(-c4c[nH]c5ccccc45)n3)c2)cc1` [THZ1]: in series [5], the “competitive dose-response at GSK3B C14” value is “dose-dependent THZ1 competitive binding”. Also, the “competitive dose-response at CDK13 cysteine” value at CDK13 was “dose-dependent competitive binding”. On PKN3 [6], the “PKN3-mediated phosphorylation of EXOC2 (S432) peptide” value is given as “partially blocked” and the “PKN3-mediated phosphorylation of LAD1 (S375) peptide” value is “partially blocked”. On PKN3 at C840, the “competitive dose-response at PKN3 C840” value is on record as “dose-dependent THZ1 competitive binding”. Further, the “potency against PRKCQ” value on PRKCQ [7] was “weak potency”. Also, the “competitive dose-response at CDK12 cysteine” value at CDK12 was “dose-dependent competitive binding”. The “competition for CDK7 against THZ1-DTB pulldown” value on CDK7 [3] is recorded as “strong competition”. In addition, on CDK7 [8], the “competitive dose-response at CDK7 cysteine” value is “dose-dependent competitive binding”. For the same compound, at PKN3 [4], the “time-dependent inhibition of PKN3” value is “time dependent”. Also, at PKN3 [4] (read-out: IC50 against PKN3, fixed time-point format, 30 min preincubation), the pIC50 is 7.14. In [9], the “competitive dose-response at PRKCQ C661” value was “dose-dependent THZ1 competitive binding”. The “number of cysteine residues with dose-dependent competitive binding” value in series [10] was “eight”.
With `CN(C)C/C=C/C(=O)Nc1ccc(C(=O)N2CCC[C@@H](Nc3ncc(Cl)c(-c4c[nH]c5ccccc45)n3)C2)cc1` [THZ531], at CYP1B1, the “competitive dose-response at CYP1B1” value is recorded as “little or no reactivity”. In addition, in series [5], the “competitive dose-response at GSK3B C14” value was “gaining some activity”. The “competitive dose-response at PKN3 C840” value at PKN3 at C840 is “little or no reactivity”. The “competitive dose-response at PRKCQ C661” value in [9] is given as “little or no reactivity”.
